# PMC3776982 (British Journal of Cancer, 2013)
# Read-outs that look alike come from different tables or passages of the source.
# Key:
# Assay type in all cases: in vivo, human
# [1] = system: previously treated SCLC patients; assay: Adverse events
# How it was run: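 Toxicities graded by CTCAE v3.0 in adults with SCLC that had progressed after ≥2 prior chemotherapy regimens, including a platinum one. Paclitaxel 175 mg m−2 was given as a 3-h IV infusion every 3 weeks. Everolimus was given orally once daily (2.5, 5 or 10 mg) over 21-day courses. Patients were assessed weekly during cycle 1, then every 3 weeks.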
# [2] = system: small-cell lung cancer (SCLC); assay: Tumour response by phospho-Akt and phospho-S6 expression; conditions: everolimus + paclitaxel
# How it was run: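 Pretreatment tumour specimens were formalin-fixed and paraffin-embedded, cut into 4 μm sections, deparaffinised in xylene and rehydrated. Sections were immunostained on an autostainer with polymer detection, using rabbit monoclonal phospho-Akt (Ser473) at 1:80 and phospho-S6 (Ser235/236) at 1:200. Tumour response was assessed every two cycles by RECIST 1.1.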
# [3] = system: previously treated SCLC patients
# How it was run: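 Open-label 3-level escalation of oral daily everolimus (2.5→5→10 mg) with fixed paclitaxel 175 mg m−2 every 3 weeks; up to six patients per level, no intrapatient escalation. DLT was assessed in cycle 1 and defined as: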
# [4] = Everolimus pharmacokinetics in whole blood
# How it was run: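 Samples were taken from six expansion-cohort patients at the MTD with paclitaxel, 10 per patient. Post-dose samples were drawn at 1, 2, 4, 6, 12 and 24 h on day 1 of cycle 2. Everolimus was quantified in whole blood by LC-MS/MS after protein precipitation.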
# [5] = system: small-cell lung cancer (SCLC); assay: Tumour response according to RECIST version 1.1; conditions: + paclitaxel
# [6] = everolimus 5 mg daily (n=11), grade 3/4, + 3-weekly paclitaxel 175 mg m^−2
# [7] = everolimus 10 mg daily (n=3), grade 1/2, + 3-weekly paclitaxel 175 mg m^−2
# [8] = everolimus 10 mg daily (n=3), grade 3/4, + 3-weekly paclitaxel 175 mg m^−2
# [9] = all everolimus doses (n=20), any grade, + 3-weekly paclitaxel 175 mg m^−2
# [10] = everolimus 2.5 mg daily (n=6), grade 1/2, + 3-weekly paclitaxel 175 mg m^−2
# [11] = everolimus 2.5 mg daily (n=6), grade 3/4, + 3-weekly paclitaxel 175 mg m^−2
# [12] = everolimus 5 mg daily (n=11), grade 1/2, + 3-weekly paclitaxel 175 mg m^−2
smiles,measurement,setting,value
CO[C@H]1C[C@@H]2CC[C@@H](C)[C@@](O)(O2)C(=O)C(=O)N2CCCC[C@H]2C(=O)O[C@H]([C@H](C)C[C@@H]2CC[C@@H](OCCO)[C@H](OC)C2)CC(=O)[C@H](C)/C=C(\C)[C@@H](O)[C@@H](OC)C(=O)[C@H](C)C[C@H](C)/C=C/C=C/C=C/1C [everolimus],Itching (number of patients with adverse event),[1]; [6],0
same,Leukopenia (number of patients with adverse event),[1]; [6],4
same,Neuropathy (number of patients with adverse event),[1]; [6],1
same,Neutropenia (number of patients with adverse event),[1]; [6],6
same,Pain (number of patients with adverse event),[1]; [6],0
same,Pneumonitis (number of patients with adverse event),[1]; [6],0
same,Stomatitis (number of patients with adverse event),[1]; [6],0
same,Thrombocytopenia (number of patients with adverse event),[1]; [6],1
same,Vomiting (number of patients with adverse event),[1]; [6],0
same,ALT increased (number of patients with adverse event),[1]; [7],0
same,AST increased (number of patients with adverse event),[1]; [7],1
same,Anaemia (number of patients with adverse event),[1]; [7],3
same,Anorexia (number of patients with adverse event),[1]; [7],1
same,Diarrhoea (number of patients with adverse event),[1]; [7],1
same,Febrile neutropenia (number of patients with adverse event),[1]; [7],0
same,Hyperglycemia (number of patients with adverse event),[1]; [7],2
same,Hypertriglycemia (number of patients with adverse event),[1]; [7],2
same,Itching (number of patients with adverse event),[1]; [7],2
same,Leukopenia (number of patients with adverse event),[1]; [7],2
same,Neuropathy (number of patients with adverse event),[1]; [7],2
same,Neutropenia (number of patients with adverse event),[1]; [7],1
same,Pain (number of patients with adverse event),[1]; [7],2
same,Pneumonitis (number of patients with adverse event),[1]; [7],0
same,Stomatitis (number of patients with adverse event),[1]; [7],1
same,Thrombocytopenia (number of patients with adverse event),[1]; [7],2
same,Vomiting (number of patients with adverse event),[1]; [7],0
same,ALT increased (number of patients with adverse event),[1]; [8],0
same,AST increased (number of patients with adverse event),[1]; [8],0
same,Anaemia (number of patients with adverse event),[1]; [8],0
same,Anorexia (number of patients with adverse event),[1]; [8],0
same,Diarrhoea (number of patients with adverse event),[1]; [8],0
same,Febrile neutropenia (number of patients with adverse event),[1]; [8],0
same,Hyperglycemia (number of patients with adverse event),[1]; [8],1
same,Hypertriglycemia (number of patients with adverse event),[1]; [8],0
same,Itching (number of patients with adverse event),[1]; [8],0
same,Leukopenia (number of patients with adverse event),[1]; [8],0
same,Neuropathy (number of patients with adverse event),[1]; [8],0
same,Neutropenia (number of patients with adverse event),[1]; [8],2
same,Pain (number of patients with adverse event),[1]; [8],0
same,Pneumonitis (number of patients with adverse event),[1]; [8],0
same,Stomatitis (number of patients with adverse event),[1]; [8],0
same,Thrombocytopenia (number of patients with adverse event),[1]; [8],2
same,Vomiting (number of patients with adverse event),[1]; [8],0
same,Response in phospho-S6-negative group (responders/patients),[2],1/3
same,Response in phospho-S6-positive group (responders/patients),[2],1/3
same,Objective responses in patients with phospho-Akt-negative tumours,[2]; four patients,two objective responses
same,Objective response in phospho-Akt-positive patients,[2]; two patients (one stable and one progressive disease),No objective response
same,"Dose-limiting toxicity, cycle 1: Hyperglycemia (number of patients)",[3]; [9],1
same,"Dose-limiting toxicity, cycle 1: Thrombocytopenia (number of patients)",[3]; [9],2
same,Patients who experienced DLT in cycle 1,"[3]; dose level 1 (everolimus 2.5 mg daily), six patients, + 3-weekly paclitaxel 175 mg m^−2",None
same,"Dose-limiting toxicity, cycle 1: Hyperglycemia (number of patients)",[3]; [10],0
same,"Dose-limiting toxicity, cycle 1: Thrombocytopenia (number of patients)",[3]; [10],0
same,"Dose-limiting toxicity, cycle 1: Hyperglycemia (number of patients)",[3]; [11],0
same,"Dose-limiting toxicity, cycle 1: Thrombocytopenia (number of patients)",[3]; [11],0
same,"Dose-limiting toxicity, cycle 1: Hyperglycemia (number of patients)",[3]; [12],0
same,"Dose-limiting toxicity, cycle 1: Thrombocytopenia (number of patients)",[3]; [12],0
same,"Dose-limiting toxicity, cycle 1: Hyperglycemia (number of patients)",[3]; [6],0
same,"Dose-limiting toxicity, cycle 1: Hyperglycemia (number of patients)",[3]; [7],0
same,"Dose-limiting toxicity, cycle 1: Thrombocytopenia (number of patients)",[3]; [7],0
same,"Dose-limiting toxicity, cycle 1: Hyperglycemia (number of patients)",[3]; [8],1
same,"Dose-limiting toxicity, cycle 1: Thrombocytopenia (number of patients)",[3]; [8],1
same,MTD and recommended phase-2 dose (dose level),[3]; level 2 = everolimus 5 mg daily + 3-weekly paclitaxel 175 mg m^−2,level 2
same,Maximum tolerated dose (MTD) of everolimus,"[3]; once daily, in combination with paclitaxel 175 mg m^−2 every 3 weeks",5 mg
same,Interpatient coefficient of variation of pharmacokinetic parameters,"[4]; all parameters except Cmin, everolimus 5 mg daily with paclitaxel",less than 40%
same,Interpatient coefficient of variation of Cmin,[4]; everolimus 5 mg daily with paclitaxel,52%
same,AUC(0-t),"[4]; human, whole blood, po, 5 mg",284 ng·h/mL
same,Cmax,"[4]; human, whole blood, po, 5 mg",24.4 ng/mL
same,Tmax,"[4]; human, whole blood, po, 5 mg",0.98 to 6.02 h
same,Objective response rate,"[5]; dose level 1 (everolimus 2.5 mg daily), one out of 6 patients",17%
same,Objective response rate,"[5]; dose level 2 (everolimus 5 mg daily), 2 out of 10 patients",20%
same,Objective response rate,"[5]; dose level 3 (everolimus 10 mg daily), 2 out of 3 patients",67%
